Here are results for nine compounds from ChEMBL document CHEMBL1132926, “2-amino-2-oxazolines as subtype selective alpha(2) adrenoceptor agonists” (J Med Chem, 2000).

Assay [1] addresses T1, Alpha-2B adrenergic receptor (Homo sapiens, UniProt P18089).
T1 sequence (P18089 whole entry): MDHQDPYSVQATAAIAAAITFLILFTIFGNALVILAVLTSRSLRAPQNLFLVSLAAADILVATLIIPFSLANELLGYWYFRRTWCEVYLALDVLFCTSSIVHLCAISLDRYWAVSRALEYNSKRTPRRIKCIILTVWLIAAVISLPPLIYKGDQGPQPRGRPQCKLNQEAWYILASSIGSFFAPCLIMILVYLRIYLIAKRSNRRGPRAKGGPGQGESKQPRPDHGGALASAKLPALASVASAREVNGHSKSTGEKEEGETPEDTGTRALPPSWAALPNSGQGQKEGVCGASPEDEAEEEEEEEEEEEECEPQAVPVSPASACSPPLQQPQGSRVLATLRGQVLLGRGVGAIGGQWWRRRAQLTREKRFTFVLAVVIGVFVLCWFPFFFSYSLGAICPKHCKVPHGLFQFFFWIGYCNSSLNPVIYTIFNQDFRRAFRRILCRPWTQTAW
Kind of assay: Inhibitory constant against human Alpha-2B adrenergic receptor expressed in Y-1 cells using [3H]rauwolscine. The assay is classed as cell-based. A digest of the protocol:
(§1)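 Equilibrium competition binding against [3H]rauwolscine on membranes from cultured cells stably transfected with cloned human alpha2 subtypes: alpha2A and alpha2C in LM(tk-) cells, alpha2B in Y-1 cells. Equilibrium inhibition constants were estimated by nonlinear regression and reported as pKi.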

Assay [2] deals with T2, Alpha-2A adrenergic receptor (Homo sapiens, UniProt P08913).
T2 sequence (P08913 whole entry): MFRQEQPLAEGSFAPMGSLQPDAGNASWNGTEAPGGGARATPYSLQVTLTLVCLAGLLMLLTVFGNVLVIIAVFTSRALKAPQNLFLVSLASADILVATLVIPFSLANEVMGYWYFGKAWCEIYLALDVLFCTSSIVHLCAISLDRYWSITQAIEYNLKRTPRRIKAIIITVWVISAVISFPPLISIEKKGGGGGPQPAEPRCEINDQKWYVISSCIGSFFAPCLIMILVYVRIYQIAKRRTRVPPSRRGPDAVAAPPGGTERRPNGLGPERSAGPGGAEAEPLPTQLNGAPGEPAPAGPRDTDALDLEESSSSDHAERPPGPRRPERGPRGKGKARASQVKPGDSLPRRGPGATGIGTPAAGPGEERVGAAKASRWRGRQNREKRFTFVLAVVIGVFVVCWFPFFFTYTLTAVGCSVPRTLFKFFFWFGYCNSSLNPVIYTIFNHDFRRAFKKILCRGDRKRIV
As to the kind of experiment: Inhibitory constant against human Alpha-2A adrenergic receptor expressed in LM(tk-) cells using [3H]rauwolscine. The assay is classed as cell-based. A digest of the protocol: as §1

Assay [3] deals with T3, Alpha-2A adrenergic receptor (Homo sapiens) (UniProt P08913).
T3 sequence (whole entry): T2 sequence (P08913 whole entry)
As to the kind of experiment: Alpha-2A adrenergic receptor agonism measured as ability to inhibit forskolin-stimulated synthesis of cAMP; NA=not active. The assay is classed as functional.

In assay [4] the target is T4, Alpha-2C adrenergic receptor (Homo sapiens) (UniProt P18825).
T4 sequence (whole entry): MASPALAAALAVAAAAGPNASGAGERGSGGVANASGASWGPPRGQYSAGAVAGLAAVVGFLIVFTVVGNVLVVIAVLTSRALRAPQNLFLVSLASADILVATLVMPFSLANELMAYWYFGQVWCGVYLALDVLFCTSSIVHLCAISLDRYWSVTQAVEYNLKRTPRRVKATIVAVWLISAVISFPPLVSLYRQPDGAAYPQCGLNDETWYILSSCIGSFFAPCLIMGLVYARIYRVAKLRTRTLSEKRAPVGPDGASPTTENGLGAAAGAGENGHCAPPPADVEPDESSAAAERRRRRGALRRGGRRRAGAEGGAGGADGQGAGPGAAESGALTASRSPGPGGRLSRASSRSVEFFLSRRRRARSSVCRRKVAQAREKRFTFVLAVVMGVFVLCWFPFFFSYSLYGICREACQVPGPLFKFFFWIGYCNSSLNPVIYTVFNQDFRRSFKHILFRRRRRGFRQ
Kind of assay: Alpha2c receptor agonism measured as ability to inhibit forskolin-stimulated synthesis of cAMP; NA=not active. Format: functional.

In assay [5] the target is T5, Alpha-2B adrenergic receptor (Homo sapiens) (UniProt P18089).
T5 sequence (whole entry): T1 sequence (P18089 whole entry)
As to the kind of experiment: Alpha-2B adrenergic receptor agonism measured as ability to inhibit forskolin-stimulated synthesis of cAMP; NA=not active. The assay is classed as functional.

The target in assay [6] is T6, Alpha-2C adrenergic receptor (Homo sapiens, UniProt P18825).
T6 sequence (P18825 whole entry): T4 sequence (whole entry)
As to the kind of experiment: Inhibitory constant, using [3H]rauwolscine in LM(tk-) cells stably transfected with cloned human Alpha-2C adrenergic receptor. Format: cell-based. Summed up: as §1

The target in assay [7] is T5, Alpha-2B adrenergic receptor (Homo sapiens). As to the kind of experiment: Alpha-2B adrenergic receptor agonism measured as ability to inhibit forskolin-stimulated synthesis of cAMP; NA=not active (IA< 0.3). Format: functional.
For assay [8], the target named is T4, Alpha-2C adrenergic receptor (Homo sapiens). Kind of assay: Alpha2c receptor agonism measured as ability to inhibit forskolin-stimulated synthesis of cAMP; NA=not active (IA< 0.3). The assay is classed as functional.
Assay [9] has the same target. As to the kind of experiment: Alpha-2C adrenergic receptor agonism measured as ability to inhibit forskolin-stimulated synthesis of cAMP; NA=not active. The assay is classed as functional.
Assay [10] concerns the target T6, Alpha-2C adrenergic receptor. Kind of assay: (§2) Alpha2c receptor agonism measured as ability to inhibit forskolin-stimulated synthesis of cAMP. The assay is classed as functional.
Assay [11] addresses T5, Alpha-2B adrenergic receptor (Homo sapiens). Kind of assay: Alpha2b receptor agonism measured as ability to inhibit forskolin-stimulated synthesis of cAMP;NA=not active. The assay is classed as functional.
The target of assay [12] is T1, Alpha-2B adrenergic receptor. As to the kind of experiment: (§3) Alpha-2B adrenergic receptor agonism measured as ability to inhibit forskolin-stimulated synthesis of cAMP. The assay is classed as functional.
Assay [13] has as its target T3, Alpha-2A adrenergic receptor (Homo sapiens). As to the kind of experiment: Alpha2a receptor agonism measured as ability to inhibit forskolin-stimulated synthesis of cAMP. The assay is classed as functional.
For assay [14], the target named is T2, Alpha-2A adrenergic receptor. As to the kind of experiment: Alpha-2A adrenergic receptor agonism measured as ability to inhibit forskolin-stimulated synthesis of cAMP. Format: functional.
Assay [15] deals with T4, Alpha-2C adrenergic receptor (Homo sapiens). The assay is described as §2. Format: functional.
For assay [16], the target named is T5, Alpha-2B adrenergic receptor (Homo sapiens). Described as §3. The assay is classed as functional.
Assay [17] has as its target T6, Alpha-2C adrenergic receptor. As to the kind of experiment: Inhibitory constant determined using [3H]rauwolscine in LM(tk-) cells stably transfected with cloned human Alpha-2C adrenergic receptor. The assay is classed as cell-based. A digest of the protocol:
as §1

Assay [18] has the same target. Kind of assay: Alpha-2C adrenergic receptor agonism measured as ability to inhibit forskolin-stimulated synthesis of cAMP. The assay is classed as functional.
The target in assay [19] is T5, Alpha-2B adrenergic receptor (Homo sapiens). Kind of assay: Alpha2b receptor agonism measured as ability to inhibit forskolin-stimulated synthesis of cAMP; NA=not active. The assay is classed as functional.

The source made the active and inactive calls. The rule behind the calls is not given here.

Turning to `c1ccc(CC[C@H]2CCCC[C@@H]2NC2=NCCO2)cc1`, the Ki (in general, the dissociation constant of the complex between target and ligand, obtained from inhibition or displacement) is 6.92 nM in assay [1], 1.45 nM in assay [2] and 10.7 nM in assay [6]. In addition, the NA entry in assay [3], in assay [4] and in [5] was “inactive” each time.
As for `c1ccc(C[C@H]2CCCC[C@@H]2NC2=NCCO2)cc1`, the NA result in assay [7] and in assay [8] was “inactive” each time. Further, the Ki in assay [1] was 40.7 nM; in [2], 20.9 nM; in assay [6] it was 66.1 nM. Also, in [3], the alpha-2A agonist activity entry was “inactive”.
Regarding `c1ccc([C@H]2CCCC[C@@H]2NC2=NCCO2)cc1`, the NA entry in assay [9] and in assay [5] was “inactive” throughout. Also, the Ki in assay [1] was 22.4 nM; in assay [2], 18.2 nM; in assay [6], 52.5 nM. In addition, the alpha-2A agonist activity entry in assay [3] is “inactive”.
As to `c1ccc(CCC[C@H]2CCCC[C@@H]2NC2=NCCO2)cc1`, the Ki in [1] is 32.4 nM; in [2] it was 15.1 nM; in assay [6], 32.4 nM. Further, the alpha-2A agonist activity result in assay [3] is “inactive”. Besides, in assay [5], the NA result is “inactive”. For the same compound, the EC50 (in general, the concentration needed to bring the measured effect to its halfway point) in assay [10] was 26.9 nM.
For the compound `c1ccc(C[C@H]2C3CCC(C3)[C@H]2NC2=NCCO2)cc1` (some centres not stated), the Ki was 40.7 nM in assay [1], 13.8 nM in assay [2] and 79.4 nM in assay [6]. The alpha-2A agonist activity entry in assay [3] was “inactive”. The compound further had an EC50 in assay [10] of 13.8 nM. For the same compound, the NA result in [11] is “inactive”.
As to `CCC[C@H]1C2CCC(C2)[C@H]1NC1=NCCO1` (some centres not stated), the Ki in assay [1] was 91.2 nM; in [2], 28.2 nM; in assay [6], 123 nM. The values for the EC50 in assay [12], in assay [14] and in assay [10] were 562 nM, 11 nM and 21.4 nM, respectively. Also, the Intrinsic activity is 0.9 in assay [13], 0.9 in assay [15] and 0.4 in assay [16].
On to `CCC[C@H]1CCCC[C@@H]1NC1=NCCO1`, for which the Ki in assay [1] is 5.89 nM; in [2], 2.95 nM; in [17], 24.5 nM. Further, the results for the EC50 in assay [12], in assay [14] and in [18] were 9.33 nM, 1.62 nM and 4.07 nM, respectively.
Take `c1ccc(CCC[C@H]2C3CCC(C3)[C@H]2NC2=NCCO2)cc1` (some centres not stated): the Ki in [1] is 141 nM; in assay [2] it was 30.9 nM; in assay [6] it was 123 nM. Also, in assay [19], the NA result was “inactive”. For the same compound, the EC50 was 34.7 nM in assay [14] and 60.3 nM in assay [10].
In the case of `C(=C\c1ccccc1)/C[C@H]1C2CCC(C2)[C@H]1NC1=NCCO1` (some centres not stated), the results for the Ki in [1], in assay [2] and in [6] were 102 nM, 15.8 nM and 85.1 nM, respectively. Also, the NA result in [19] is “inactive”. For the same compound, the results for the EC50 in assay [14] and in [10] were 70.8 nM and 2 nM, respectively.
